Assay results: ChEMBL document CHEMBL1629526, “4-[1-(Substituted aryl/alkyl carbonyl)-benzoimidazol-2-yl]-benzenesulfonic acids: synthesis, antimicrobial activity, QSAR studies, and antiviral evaluation” (Eur J Med Chem, 2010)
≈ marks a conversion by molar mass, not a printed value.

How the values were obtained:
Staphylococcus aureus = experiment: Antimicrobial activity against Staphylococcus aureus after 24 hrs by tube dilution method; type: functional
Bacillus subtilis = experiment: Antimicrobial activity against Bacillus subtilis after 24 hrs by tube dilution method; type: functional
In short: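 Serial dilutions in double-strength nutrient broth (I.P.) with ciprofloxacin as reference, tube dilution, incubated 37 °C for 24 h. MIC is the lowest concentration that inhibited growth.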

Escherichia coli = experiment: Antimicrobial activity against Escherichia coli after 24 hrs by tube dilution method; type: functional
Candida albicans = experiment: Antimicrobial activity against Candida albicans after 48 hrs by tube dilution method; type: functional
Aspergillus niger = experiment: Antimicrobial activity against Aspergillus niger after 7 days by tube dilution method; type: functional; details: 168 h
[1] = Cytotoxicity against cat CRFK cells assessed as cell viability by MTS assay; type: cell-based, Felis catus; details: crfk
In short: (§1)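 Uninfected cultures were run in parallel with the antiviral assays. Viability was read by colorimetric formazan MTS assay.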

Felid alphaherpesvirus 1 = experiment: Antiviral activity against Feline herpesvirus 1 infected in cat CRFK cells assessed as inhibition of virus induced cytopathicity after 2 to 4 days by MTS assay; type: functional, organism-based; details: Felid alphaherpesvirus 1, CRFK
Feline coronavirus = experiment: Antiviral activity against Feline coronavirus infected in cat CRFK cells assessed as inhibition of virus induced cytopathicity after 2 to 4 days by MTS assay; type: functional, organism-based; details: Alphacoronavirus 1, CRFK
[2] = Cytotoxicity against human HEL cells assessed as altered cell morphology; type: cell-based
In short: (§2)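 Uninfected cell cultures run alongside the antiviral assays, exposed to serial compound dilutions and incubated at 37 °C for 2–4 days. Toxicity was scored microscopically and reported as the minimum cytotoxic concentration (MCC), the lowest concentration causing a detectable change in normal cell morphology.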

Human alphaherpesvirus 1 [3] = experiment: Antiviral activity against Herpes simplex virus 1 KOS infected in HEL cells assessed as inhibition of virus induced cytopathicity after 2 to 4 days by MTS assay; type: functional, organism-based; details: Human alphaherpesvirus 1, KOS
Human alphaherpesvirus 2 = experiment: Antiviral activity against Herpes simplex virus 2 G infected in HEL cells assessed as inhibition of virus induced cytopathicity after 2 to 4 days by MTS assay; type: functional, organism-based; details: Human alphaherpesvirus 2, strain G
Vaccinia virus = experiment: Antiviral activity against Vaccinia virus infected in HEL cells assessed as inhibition of virus induced cytopathicity after 2 to 4 days by MTS assay; type: functional, organism-based; details: Orthopoxvirus vaccinia
[4] = tested on: Vesicular stomatitis virus; experiment: Antiviral activity against Vesicular stomatitis virus infected in HEL cells assessed as inhibition of virus induced cytopathicity after 2 to 4 days by MTS assay; type: functional, organism-based
Human alphaherpesvirus 1 [5] = experiment: Antiviral activity against thymidine kinase deficient acyclovir-resistant Herpes simplex virus 1 KOS infected in HEL cells assessed as inhibition of virus induced cytopathicity after 2 to 4 days by MTS assay; type: functional, organism-based; details: Human alphaherpesvirus 1, KOS
HeLa = experiment: Cytotoxicity against human HeLa cells assessed as cell viability by MTS assay; type: cell-based; details: hela; in short: as §1
[6] = Cytotoxicity against human HeLa cells assessed as altered cell morphology; type: cell-based; in short: as §2
[7] = tested on: Vesicular stomatitis virus; experiment: Antiviral activity against Vesicular stomatitis virus infected in human HeLa cells assessed as inhibition of virus induced cytopathicity by visual scoring of CPE; type: functional, organism-based
[8] = tested on: Vesicular stomatitis virus; experiment: Antiviral activity against Vesicular stomatitis virus infected in human HeLa cells assessed as inhibition of virus induced cytopathicity after 2 to 4 days by MTS assay; type: functional, organism-based
Coxsackievirus B4 [9] = experiment: Antiviral activity against coxsackievirus B4 infected in human HeLa cells assessed as inhibition of virus induced cytopathicity by visual scoring of CPE; type: functional, organism-based; details: Enterovirus B
Coxsackievirus B4 [10] = experiment: Antiviral activity against coxsackievirus B4 infected in human HeLa cells assessed as inhibition of virus induced cytopathicity after 2 to 4 days by MTS assay; type: functional, organism-based; details: Enterovirus B
[11] = tested on: Respiratory syncytial virus; experiment: Antiviral activity against Respiratory syncytial virus infected in human HeLa cells assessed as inhibition of virus induced cytopathicity by visual scoring of CPE; type: functional, organism-based
[12] = tested on: Respiratory syncytial virus; experiment: Antiviral activity against Respiratory syncytial virus infected in human HeLa cells assessed as inhibition of virus induced cytopathicity after 2 to 4 days by MTS assay; type: functional, organism-based
MDCK = experiment: Cytotoxicity against MDCK cells assessed as cell viability by MTS assay; type: cell-based, Canis lupus familiaris; details: dog, mdck; in short: as §1
[13] = Cytotoxicity against MDCK cells assessed as altered cell morphology; type: cell-based, Canis lupus familiaris; details: dog; in short: as §2
Influenza A virus [14] = experiment: Antiviral activity against Influenza A H3N2 virus subtype infected in MDCK cells assessed as inhibition of virus induced cytopathicity by visual scoring of CPE; type: functional, organism-based
Influenza A virus [15] = experiment: Antiviral activity against Influenza A H3N2 virus subtype infected in MDCK cells assessed as inhibition of virus induced cytopathicity after 2 to 4 days by MTS assay; type: functional, organism-based
Influenza B virus [16] = experiment: Antiviral activity against Influenza B virus infected in MDCK cells assessed as inhibition of virus induced cytopathicity by visual scoring of CPE; type: functional, organism-based
Influenza B virus [17] = experiment: Antiviral activity against Influenza B virus infected in MDCK cells assessed as inhibition of virus induced cytopathicity after 2 to 4 days by MTS assay; type: functional, organism-based
[18] = Cytotoxicity against african green monkey Vero cells assessed as altered cell morphology; type: cell-based; details: chlorocebus sabaeus; in short: as §2
Human respirovirus 3 = experiment: Antiviral activity against parainfluenza-3 virus infected in african green monkey Vero cells assessed as inhibition of virus induced cytopathicity after 2 to 4 days by MTS assay; type: functional, organism-based; details: Human respirovirus 3, Vero
[19] = tested on: Mammalian orthoreovirus 1; experiment: Antiviral activity against Reovirus 1 virus infected in african green monkey Vero cells assessed as inhibition of virus induced cytopathicity after 2 to 4 days by MTS assay; type: functional, organism-based; details: Mammalian orthoreovirus 1, Vero
Sindbis virus = experiment: Antiviral activity against Sindbis virus infected in african green monkey Vero cells assessed as inhibition of virus induced cytopathicity after 2 to 4 days by MTS assay; type: functional, organism-based
Coxsackievirus B4 [20] = experiment: Antiviral activity against Coxsackie virus B4 infected in african green monkey Vero cells assessed as inhibition of virus induced cytopathicity after 2 to 4 days by MTS assay; type: functional, organism-based; details: Enterovirus B
Punta Toro virus = experiment: Antiviral activity against Punta Toro virus infected in african green monkey Vero cells assessed as inhibition of virus induced cytopathicity after 2 to 4 days by MTS assay; type: functional, organism-based

| SMILES | MBC (Staphylococcus aureus) [µg/mL] | MBC (Bacillus subtilis) [µg/mL] | MBC (Escherichia coli) [µg/mL] | MFC (Candida albicans) [µg/mL] | MFC (Aspergillus niger) [µg/mL] | CC50 [1] [µg/mL] | EC50 (Felid alphaherpesvirus 1) [µg/mL] | EC50 (Feline coronavirus) [µg/mL] | MCC [2] [µg/mL] | EC50 (Human alphaherpesvirus 1 [3]) [µg/mL] | EC50 (Human alphaherpesvirus 2) [µg/mL] | EC50 (Vaccinia virus) [µg/mL] | EC50 [4] [µg/mL] | EC50 (Human alphaherpesvirus 1 [5]) [µg/mL] | CC50 (HeLa) [µg/mL] | MCC [6] [µg/mL] | EC50 [7] [µg/mL] | EC50 [8] [µg/mL] | EC50 (Coxsackievirus B4 [9]) [µg/mL] | EC50 (Coxsackievirus B4 [10]) [µg/mL] | further results |
| --- | --- | --- | --- | --- | --- | --- | --- | --- | --- | --- | --- | --- | --- | --- | --- | --- | --- | --- | --- | --- | --- |
| Cc1ccccc1C(=O)n1c(-c2ccc(S(=O)(=O)O)cc2)nc2ccccc21 | 6.25 (≈ 15.9 µM) | > 50 | 3.12 (≈ 7.95 µM) | 50 (≈ 127 µM) | > 50 | > 100 | > 100 | > 100 | > 100 | > 100 | > 100 | > 100 | > 100 | > 100 | > 100 | > 100 | > 100 | > 100 | > 100 | > 100 | EC50 [11]: > 100 µg/mL; EC50 [12]: > 100 µg/mL; CC50 (MDCK): > 100 µg/mL; MCC [13]: > 100 µg/mL; EC50 (Influenza A virus [14]): > 100 µg/mL; EC50 (Influenza A virus [15]): > 100 µg/mL; EC50 (Influenza B virus [16]): > 100 µg/mL; EC50 (Influenza B virus [17]): > 100 µg/mL; MCC [18]: > 100 µg/mL; EC50 (Human respirovirus 3): > 100 µg/mL; EC50 [19]: > 100 µg/mL; EC50 (Sindbis virus): > 100 µg/mL; EC50 (Coxsackievirus B4 [20]): > 100 µg/mL; EC50 (Punta Toro virus): > 100 µg/mL |
| C=C(C)C(=O)n1c(-c2ccc(S(=O)(=O)O)cc2)nc2ccccc21 | 6.25 (≈ 18.3 µM) | 12.5 (≈ 36.5 µM) | 12.5 (≈ 36.5 µM) | > 50 | > 50 | > 100 | > 100 | > 100 | > 100 | > 100 | > 100 | > 100 | > 100 | > 100 | > 100 | > 100 | > 100 | > 100 | > 100 | > 100 | EC50 [11]: > 100 µg/mL; EC50 [12]: > 100 µg/mL; CC50 (MDCK): > 100 µg/mL; MCC [13]: > 100 µg/mL; EC50 (Influenza A virus [14]): > 100 µg/mL; EC50 (Influenza A virus [15]): > 100 µg/mL; EC50 (Influenza B virus [16]): > 100 µg/mL; EC50 (Influenza B virus [17]): > 100 µg/mL; MCC [18]: > 100 µg/mL; EC50 (Human respirovirus 3): > 100 µg/mL; EC50 [19]: > 100 µg/mL; EC50 (Sindbis virus): > 100 µg/mL; EC50 (Coxsackievirus B4 [20]): > 100 µg/mL; EC50 (Punta Toro virus): > 100 µg/mL |
| Cc1ccc(C(=O)n2c(-c3ccc(S(=O)(=O)O)cc3)nc3ccccc32)cc1 | 12.5 (≈ 31.9 µM) | 6.25 (≈ 15.9 µM) | 25 (≈ 63.7 µM) | 50 (≈ 127 µM) | > 50 | > 100 | > 100 | > 100 | > 100 | > 100 | > 100 | > 100 | > 100 | > 100 | > 100 | > 100 | > 100 | > 100 | > 100 | > 100 | EC50 [11]: > 100 µg/mL; EC50 [12]: > 100 µg/mL; CC50 (MDCK): > 100 µg/mL; MCC [13]: > 100 µg/mL; EC50 (Influenza A virus [14]): > 100 µg/mL; EC50 (Influenza A virus [15]): > 100 µg/mL; EC50 (Influenza B virus [16]): > 100 µg/mL; EC50 (Influenza B virus [17]): > 100 µg/mL; MCC [18]: > 100 µg/mL; EC50 (Human respirovirus 3): > 100 µg/mL; EC50 [19]: > 100 µg/mL; EC50 (Sindbis virus): > 100 µg/mL; EC50 (Coxsackievirus B4 [20]): > 100 µg/mL; EC50 (Punta Toro virus): > 100 µg/mL |
| C/C=C/C(=O)n1c(-c2ccc(S(=O)(=O)O)cc2)nc2ccccc21 | 12.5 (≈ 36.5 µM) | 50 (≈ 146 µM) | 12.5 (≈ 36.5 µM) | > 50 | > 50 | > 100 | > 100 | > 100 | > 100 | > 100 | > 100 | > 100 | > 100 | > 100 | > 100 | > 100 | > 100 | > 100 | > 100 | > 100 | EC50 [11]: > 100 µg/mL; EC50 [12]: > 100 µg/mL; CC50 (MDCK): > 100 µg/mL; MCC [13]: > 100 µg/mL; EC50 (Influenza A virus [14]): > 100 µg/mL; EC50 (Influenza A virus [15]): > 100 µg/mL; EC50 (Influenza B virus [16]): > 100 µg/mL; EC50 (Influenza B virus [17]): > 100 µg/mL; MCC [18]: > 100 µg/mL; EC50 (Human respirovirus 3): > 100 µg/mL; EC50 [19]: > 100 µg/mL; EC50 (Sindbis virus): > 100 µg/mL; EC50 (Coxsackievirus B4 [20]): > 100 µg/mL; EC50 (Punta Toro virus): > 100 µg/mL |
| O=C(c1cccnc1)n1c(-c2ccc(S(=O)(=O)O)cc2)nc2ccccc21 | 12.5 (≈ 32.9 µM) | > 50 | 1.56 (≈ 4.11 µM) | > 50 | > 50 | > 100 | > 100 | > 100 | > 100 | > 100 | > 100 | > 100 | > 100 | > 100 | > 100 | > 100 | > 100 | > 100 | > 100 | > 100 | EC50 [11]: > 100 µg/mL; EC50 [12]: > 100 µg/mL; CC50 (MDCK): > 100 µg/mL; MCC [13]: > 100 µg/mL; EC50 (Influenza A virus [14]): > 100 µg/mL; EC50 (Influenza A virus [15]): > 100 µg/mL; EC50 (Influenza B virus [16]): > 100 µg/mL; EC50 (Influenza B virus [17]): > 100 µg/mL; MCC [18]: > 100 µg/mL; EC50 (Human respirovirus 3): > 100 µg/mL; EC50 [19]: > 100 µg/mL; EC50 (Sindbis virus): > 100 µg/mL; EC50 (Coxsackievirus B4 [20]): > 100 µg/mL; EC50 (Punta Toro virus): > 100 µg/mL |
